Reference: ChEMBL document CHEMBL1126879, “A new series of imidazolones: highly specific and potent nonpeptide AT1 angiotensin II receptor antagonists” (J Med Chem, 1993)
pIC50: −log10 of the molar value.

Key:
[1] = molecular target: T1, Type-1 angiotensin II receptor B (Rattus norvegicus, UniProt P29089); assay: Binding affinity for Angiotensin II receptor, type 1 measured by ability to displace [125I]- A II from its specific binding site in rat liver membrane; format: cell membranes
T1 sequence (P29089 whole entry): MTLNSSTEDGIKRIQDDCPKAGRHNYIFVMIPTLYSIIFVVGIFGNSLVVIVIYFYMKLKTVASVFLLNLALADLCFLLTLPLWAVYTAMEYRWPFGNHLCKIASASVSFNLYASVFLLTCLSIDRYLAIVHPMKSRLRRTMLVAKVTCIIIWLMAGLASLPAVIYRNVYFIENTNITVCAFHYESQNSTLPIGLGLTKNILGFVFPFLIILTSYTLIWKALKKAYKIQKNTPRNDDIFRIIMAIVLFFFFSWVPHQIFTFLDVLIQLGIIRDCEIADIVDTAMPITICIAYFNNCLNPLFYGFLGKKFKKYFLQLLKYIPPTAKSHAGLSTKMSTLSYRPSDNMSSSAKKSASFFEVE
Summary of the method: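 Purified plasma membranes from male Sprague-Dawley rat liver, isolated on a sucrose gradient, 20–30 μg protein per assay. Filtered, then gamma counted. Nonspecific binding with 1 μM unlabeled AII. Triplicates; IC50 and Hill coefficient from Hill plots.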

Oryctolagus cuniculus = species: Oryctolagus cuniculus; assay: Antagonistic activity through inhibition of A II induced contractions on rabbit aortic strips; format: functional; details: Aorta

| Compound | pIC50 [1] | pIC50 (Oryctolagus cuniculus) |
| --- | --- | --- |
| CCCCC1=NC2(CCCC2)C(=O)N1Cc1ccc(-c2ccccc2C(=O)OC)cc1 | 5.74 | < 5.00 |
| CCCCC1=NC2(CCC2)C(=O)N1Cc1ccc(-c2ccccc2C(=O)O)cc1 | 7.42 | 7.38 |
| CCCCC1=NC(c2ccccc2)(c2ccccc2)C(=O)N1Cc1ccc(-c2ccccc2C(=O)O)cc1 | 5.52 | 5.27 |
| CCCCC1=NC2(Cc3ccccc3C2)C(=O)N1Cc1ccc(-c2ccccc2C(=O)O)cc1 | 7.22 | 6.62 |
| CCCCC1=NC2(CCCC2)C(=O)N1Cc1ccc(-c2ccccc2-c2nnn[nH]2)cc1 [IRBESARTAN] | 8.89 | 8.40 |
| CCCCC1=NC2(CCN(C(C)=O)CC2)C(=O)N1Cc1ccc(-c2ccccc2C(=O)O)cc1 | 7.74 | 6.89 |
| CCCCC1=NC2(CCCC2)C(=O)N1Cc1ccc(-c2ccccc2C#N)cc1 | 6.36 | < 5.00 |
| CCCCC1=NC2(CCCC2)C(=S)N1Cc1ccc(-c2ccccc2C(=O)O)cc1 | 7.10 | 7.28 |
| CCCCC1=NC2(CCOCC2)C(=O)N1Cc1ccc(-c2ccccc2C(=O)O)cc1 | 7.33 | 6.70 |
| CCCCC1=NC2(CCN(C(=O)C(N)CC(=O)O)CC2)C(=O)N1Cc1ccc(-c2ccccc2C(=O)O)cc1 (stereo not given) | 6.10 | – |
| CCCCC1=NC2(C(=O)N1Cc1ccc(-c3ccccc3C(=O)O)cc1)C1CC3CC(C1)CC2C3 (stereo not given) | 7.21 | 7.64 |
| O=C(O)c1ccccc1-c1ccc(CN2C(=O)C3(CCCC3)N=C2Cc2ccccc2)cc1 | 5.60 | 5.41 |
| CCCCc1nc(Cl)c(CO)n1Cc1ccc(-c2ccccc2-c2nnn[nH]2)cc1 [LOSARTAN] | – | 7.60 |
| CCCCC1=NC2(CCCCCCCCCC2)C(=O)N1Cc1ccc(-c2ccccc2C(=O)O)cc1 | 6.46 | 6.46 |
| CNCC(=O)N[C@@H](CCCNC(=N)N)C(=O)N[C@H](C(=O)N[C@@H](Cc1ccc(O)cc1)C(=O)N[C@H](C(=O)N[C@@H](Cc1cnc[nH]1)C(=O)N1CCC[C@H]1C(=O)N[C@@H](C)C(=O)O)C(C)C)C(C)C [SARALASIN] | 8.62 | 8.64 |
| CCCCC1=NC2(CCN(Cc3ccccc3)CC2)C(=O)N1Cc1ccc(-c2ccccc2C(=O)O)cc1 | 6.96 | 6.38 |
